Most compounds without a hit are left out; they make up all but 2.5% or so of the library.
TCR CD3 inh – human TCR-CD3 binding inhibition | TAMRA-labeled TCR probe fluorescence, biochemical | inhibition, % at 9.4 µM | 0.37% of 360,000 active; in the data active means inhibition above about 19%;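 further: recombinant mutant TCR 2C K166C tagged with TAMRA read by polarization; 0% = receptor in buffer alone and 100% = receptor with positive control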
ABHD4 inh – inhibits mouse alpha/beta hydrolase domain 4; purified mABHD4, FP-Rh probe fluorescence polarization; inhibition, % at 8.92 µM; 0.54% of 370,000 active;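 active means inhibition exceeding the mean over every tested compound plus 3 SD, cut at about 30% in these data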;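 further: 0% = plate median of compound wells and 100% = S159A mutant with DMSO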
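Material: mouse ABHD4 enzyme, wild type; Benchmarks: S159A mutant high control, sample median low control; Buffer or medium: HEPES pH 7.0, NaCl, Pluronic buffer; Signal: fluorescence polarization; Read-out: percent inhibition of probe binding, normalized to plate controls; Timing: pre-incubation 45 min, probe exposure 60 min, at 25 °C; Dosing: 8.92 µM, single dose.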
HTRA1 inh – HTRA1 (human) protease inhibition; Q92743; recombinant HTRA1, FP-rhodamine activity-based probe, fluorescence polarization; inhibition, % at 5.96 µM; 0.5% of 340,000 active; AID 504803; in the data active means inhibition above about 36%;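 further: 0% = enzyme with DMSO and 100% = wells lacking enzyme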
rCAG RNA binder – binds r(CAG) RNA repeats; r(CAG) RNA repeat, TO-PRO-1 dye displacement fluorescence; inhibition, % at 3 µM; 1.3% of 370,000 active; AID 651821;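 active means inhibition above the plate cutoff, the mean of all test compounds on that plate plus 3 SD, cut at about 35% in these data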;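 further: 0% = DMSO alone and 100% = 100 µM mitoxantrone as full dye displacement; higher means more dye released from RNA so lower well fluorescence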
SIAE inh – blocks human sialic acid acetylesterase | Q9HAT2 | inhibition, % at 9.66 µM | 0.69% of 370,000 active | SIAE FP-Rh probe binding, fluorescence polarization;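 active means inhibition above a cutoff: mean of compounds within the control limits plus 3 SD of those, cut at about 17% in these data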;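 further: 0% = plate median of compound wells and 100% = probe without SIAE protein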
Target sequence (Q9HAT2 whole entry, looked up): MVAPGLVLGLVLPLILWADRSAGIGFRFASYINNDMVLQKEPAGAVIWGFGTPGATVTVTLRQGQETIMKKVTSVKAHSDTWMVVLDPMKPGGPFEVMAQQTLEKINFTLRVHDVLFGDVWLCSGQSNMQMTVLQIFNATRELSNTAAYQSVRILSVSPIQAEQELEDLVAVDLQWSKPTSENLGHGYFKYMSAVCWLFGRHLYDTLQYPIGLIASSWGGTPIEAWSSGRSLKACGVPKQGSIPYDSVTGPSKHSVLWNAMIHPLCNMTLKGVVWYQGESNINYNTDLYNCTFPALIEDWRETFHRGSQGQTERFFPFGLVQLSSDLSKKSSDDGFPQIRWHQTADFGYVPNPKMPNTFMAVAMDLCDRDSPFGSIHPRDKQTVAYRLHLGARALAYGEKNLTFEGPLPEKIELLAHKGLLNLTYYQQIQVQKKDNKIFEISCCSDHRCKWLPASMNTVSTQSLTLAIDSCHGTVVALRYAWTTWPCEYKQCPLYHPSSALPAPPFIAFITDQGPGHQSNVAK
SIAE confirm – confirmation of human SIAE inhibitors. shares compounds with SIAE inh. SIAE FP-Rh activity-based probe, fluorescence polarization. inhibition, % at 9.66 µM. 13% of 2,300 active. AID 1117263;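 active means mean inhibition of the replicates above the hit cutoff set in the primary screen, cut at about 17% in these data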;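 further: 0% = SIAE with DMSO and probe and 100% = probe without SIAE; inhibitors lower polarization as more probe stays unbound to SIAE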
The depositor's hits bear a star; x = no result shown.

SMILES	TCR CD3 inh	ABHD4 inh	HTRA1 inh	rCAG RNA binder	SIAE inh	SIAE confirm
CC(Sc1nnc(NC2CCCCC2)s1)C(=O)Nc1ccc2c(c1)C(=O)c1ccccc1C2=O (centres undefined)	-3.8	10.5	10.4	4.5	23.6*	-24.8
CN(CCOc1ccccc1)C(=O)c1ccc2c(=O)n3c(nc2c1)CCC3	9.0	-0.5	0.6	-0.4	-3.0	x
COc1ccc(NC(=O)CSc2ccc(-c3ccco3)nn2)cc1OC	1.6	2.0	4.6	8.0	18.5*	-2.0
COc1ccc(-c2sc3ccc(OC)cc3c2C#CCCO)cc1	x	x	-55.2	x	x	x
Cc1ccn(-c2ccc([N+](=O)[O-])cc2)n1	1.1	-0.1	9.8	-1.5	-1.3	x
COc1ccc(C(=O)N(c2ccc(C)cc2)C2C=CS(=O)(=O)C2)cc1OC (centres undefined)	4.1	-6.2	4.2	-3.7	19.9*	-4.6
Cc1ccc([C@@H]2C3COCC=C3C(C#N)=C(N)C2(C#N)C#N)o1 (some centres undefined)	16.7	26.5	24.8	-33.0	18.1*	3.2
CCOC(=O)Cn1c(COc2ccccc2OC)[n+](C)c2ccccc21	12.2	5.3	x	-0.9	0.1	x
Nc1ccccc1SC(CC(=O)c1ccccc1)c1ccccc1 (centres undefined)	x	x	-8.2	x	x	x
O=S(=O)(Nc1ccc(Br)cc1)c1cccc2cccnc12	7.4	-3.7	-12.7	1.4	-2.4	x
CSc1nc2nc3c(cc2c(=O)[nH]1)C(O)Oc1ccc(C)cc1-3 (centres undefined)	9.9	-11.4	-15.6	12.9	-1.8	x
CNC(=S)N1CCc2ccccc2C1	-1.8	4.8	-1.4	0.5	29.7*	5.2
COc1ccc(NS(=O)(=O)c2ccc(NN=Cc3ccc(C(=O)O)cc3)c([N+](=O)[O-])c2)cc1	1.5	-15.1	x	5.6	3.1	x
CC(C)C1Oc2ccccc2N(CC(=O)N2CCOCC2)C1=O (centres undefined)	0.9	1.8	12.3	-1.7	27.2*	-5.0
COc1ccc(CNc2ccc(N3CCOCC3)cc2)cc1	-4.4	14.8	24.2	0.2	2.1	x
O=C(NC(=S)Nc1cccc(NC(=O)c2ccccc2)c1)c1cccc([N+](=O)[O-])c1	-5.2	-7.1	-62.5	7.0	62.9*	-16.4

Screening results as filed in PubChem BioAssay.
